Laboratory results from ChEMBL document CHEMBL3272254, “Inhibition of squalene synthetase by farnesyl pyrophosphate analogues” (J Med Chem, 1977).
Activity calls are given as the source filed them. No cut-off for these calls is given here.

Columns and labels:
[1] = target: T1, Squalene synthase ERG9 (Saccharomyces cerevisiae (strain ATCC 204508 / S288c) (Baker's yeast)) (UniProt P29704); assay: Inhibition of Baker's yeast squalene synthetase assessed as incorporation of [1-3H]farnesyl pyrophosphate into squalene at 2 to 6 uM after 2 mins by liquid scintillation spectrometer analysis
T1 sequence (whole entry): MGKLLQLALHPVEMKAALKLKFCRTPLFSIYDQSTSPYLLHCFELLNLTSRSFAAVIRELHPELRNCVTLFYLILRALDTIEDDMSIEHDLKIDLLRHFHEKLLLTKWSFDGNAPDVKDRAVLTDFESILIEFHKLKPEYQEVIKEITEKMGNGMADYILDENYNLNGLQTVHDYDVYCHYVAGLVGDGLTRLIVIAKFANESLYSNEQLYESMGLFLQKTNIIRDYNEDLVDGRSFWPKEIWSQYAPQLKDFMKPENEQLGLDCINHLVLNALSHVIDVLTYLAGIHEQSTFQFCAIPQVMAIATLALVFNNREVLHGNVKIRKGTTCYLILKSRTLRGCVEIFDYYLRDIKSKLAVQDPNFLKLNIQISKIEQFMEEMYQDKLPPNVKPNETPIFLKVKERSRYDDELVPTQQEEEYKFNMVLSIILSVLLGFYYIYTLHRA
Method in brief: (§1)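 Enzyme: yeast […] from sonicated baker's yeast, high-speed supernatant precipitated at 30–55% ammonium sulfate, dialyzed in 100 mM K phosphate pH 7.0 with 20 mM 2-mercaptoethanol. Assay in 1 ml at 37 °C, started with enzyme (1.34 mg/ml protein): [1-3H]FPP 1–10 µM, 10 mM MgCl2, 1.6 mM NADPH, 50 mM K phosphate pH 7.5. Squalene recovered by minicolumn and scintillation counted. Each point done in at least two independent experiments.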

[2] = target: T1, Squalene synthase ERG9 (Saccharomyces cerevisiae (strain ATCC 204508 / S288c) (Baker's yeast)); assay: Inhibition of Baker's yeast squalene synthetase assessed as incorporation of [1-3H]farnesyl pyrophosphate into squalene up to 20 uM after 2 mins by liquid scintillation spectrometer analysis; method in brief: as §1
[3] = target: T1, Squalene synthase ERG9 (Saccharomyces cerevisiae (strain ATCC 204508 / S288c) (Baker's yeast)); assay: Competitive inhibition of Baker's yeast squalene synthetase using [1-3H]farnesyl pyrophosphate as substrate by Lineweaver-Burk graphic analysis; method in brief: as §1
[4] = target: T1, Squalene synthase ERG9 (Saccharomyces cerevisiae (strain ATCC 204508 / S288c) (Baker's yeast)); assay: Inhibition of Baker's yeast squalene synthetase using [1-3H]farnesyl pyrophosphate as substrate at 4 uM preincubated for up to 5 hrs before substrate addition by liquid scintillation spectrometer analysis
[5] = target: T1, Squalene synthase ERG9 (Saccharomyces cerevisiae (strain ATCC 204508 / S288c) (Baker's yeast)); assay: Mixed type inhibition of Baker's yeast squalene synthetase using [1-3H]farnesyl pyrophosphate as substrate by Lineweaver-Burk graphic analysis; method in brief: as §1

| Compound | inhibition [1] | inhibition [2] | inhibition [3] | inhibition [4] | inhibition [5] |
| --- | --- | --- | --- | --- | --- |
| CC(C)=CCC/C(C)=C/CC/C(C)=C(\C)COP(=O)(O)OP(=O)(O)O | Active | inactive |  |  |  |
| CC(C)CCCC(C)CCCC(C)CCOP(=O)(O)OP(=O)(O)O (stereo not given) |  | inactive | Active |  |  |
| CSC(C/C=C(\C)CCC=C(C)C)/C(C)=C/COP(=O)(O)OP(=O)(O)O (stereo not given) |  | inactive | Active | Active |  |
| C/C(=C\COP(=O)(O)OP(=O)(O)O)CCCC(C)CCCC(C)C (stereo not given) |  | inactive | Active |  |  |
| CC(C)=CCC/C(C)=C/CCC#CCOP(=O)(O)OP(=O)(O)O |  | inactive |  | Active | Active |
| CC/C(=C\COP(=O)(O)OP(=O)(O)O)CC/C=C(\C)CCC=C(C)C | Active | inactive | Active |  |  |
| C/C(=C\COP(=O)(O)OP(=O)(O)O)CCCC(C)CCCC(C)CCCC(C)C (mixture of isomers) |  | inactive | Active |  |  |

Continued, values first:

| inhibition [1] | inhibition [2] | inhibition [3] | inhibition [4] | inhibition [5] | Compound |
| --- | --- | --- | --- | --- | --- |
|  | inactive | Active | Active |  | CC(C)=CCC/C(C)=C/CC/C(I)=C\COP(=O)(O)OP(=O)(O)O |
|  | inactive | Active | Active |  | CC(C)=CCC/C(C)=C/CC/C=C(/I)COP(=O)(O)OP(=O)(O)O |
|  | inactive |  | Active | Active | CC(C)=CCC/C(C)=C/CC/C=C/COP(=O)(O)OP(=O)(O)O |
| Active | inactive | Active |  |  | CC(C)=CCC/C(C)=C/COP(=O)(O)OP(=O)(O)O |
| Active |  |  |  |  | CC(C)=CCC/C(C)=C/CC/C(C)=C/COP(=O)(O)OP(=O)(O)O |
